Among the data in the RNAGym collection of RNA variant scans (doi:10.1002/anie.201605470) are self-cleavage values, retold here.

B1: Osa-1-4 twister ribozyme (parent)
chain: CCGCCUAACACUGCCAAUGCCGGUCCCAAGCCCGGAUAAAAGUGGAGGGGGCGG

In this data set the parent is B1. The experiment in a line: self-cleavage, relative activity (ratio to wild type); higher = more cleavage; co-transcriptional. Put shortly:
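For each read, cleavage status was taken from whether upstream sequence was present. The reads came from an Oryza sativa twister ribozyme of 54 nucleotides, whose DNA template was synthesised with 97 % wild-type base and 1 % of each other base at the 48 positions downstream of the cleavage site. The template was transcribed in vitro at 37 °C for 2 h with co-transcriptional self-cleavage, and the RNA was reverse-transcribed using a template-switching oligonucleotide, PCR-amplified and deep-sequenced. Relative activity is the fraction cleaved normalised to wild type.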
In the case of C32G U37C, the self-cleavage is 0.14. For C33A C9A the value was 0.05; for C33A C9G, 0.08; for C33A C9U, 0.07. As for C32A G22C, the figure is 0.03. Take C32A G22A: the self-cleavage was 0.08. As for C32A G22U, the figure is 0.06. For C32G U18C the value was 0.15; for C32G U18G, 0.14; for C32G U18A, 0.14. As for C32G G51A, the figure is 0.09. Take C32G G51C: the self-cleavage was determined as 0.05.

In the case of C32G G51U, the self-cleavage worked out at 0.07. For C32G G34U the value was 0.08; for C32G G34A, 0.09; for C32G G34C, 0.06. As for C32G G50A, the figure is 0.1; as for C32G G50U, 0.11; as for C32G G50C, 0.09. As for C32G G42C, the figure is 0.08; as for C32G G42U, 0.04; as for C32G G42A, 0.09. As for C32U G53C, the self-cleavage worked out at 0.05. For C32U G53U the value was 0.09. As for C32U G53A, the figure is 0.09; as for C32G C52U, 0.2; as for C32G C52A, 0.12. For C32G C52G the value was 0.16; for C32G C9G, 0.11; for C32G C9U, 0.04. C32G C9A: the self-cleavage was 0.03. For C33A U37G the value was 0.29. For C33A U37A the value was 0.34. As to C33A U37C, the self-cleavage stood at 0.14. As for C32G G49U, the figure is 0.05; as for C32G G49C, 0.04; as for C32G G49A, 0.05. Regarding C33G G30A, the self-cleavage worked out at 0.02. For C33G G30U the value was 0.02; for C33G G30C, 0.02; for C32U G51U, 0.05.

Consider C32U G51A, for which the self-cleavage is 0.07. For C32U G51C the value was 0.05; for C32G G44C, 0.07. Regarding C32G G44U, the self-cleavage was 0.08.

Regarding C32G G44A, the self-cleavage was determined as 0.11.

Turning to C33A G54A, the self-cleavage stood at 0.11. For C33A G54U the value was 0.24; for C33A G54C, 0.07. With C33A G13U, the self-cleavage was determined as 0.02. As for C33A G13A, the figure is 0.02; as for C33A G13C, 0.01. For C32A G13A the value was 0.01. As for C32A G13C, the figure is 0.01; as for C32A G13U, 0.01; as for C32G G45A, 0.05. As for C32G G45U, the self-cleavage is 0.04.

Consider C32G G45C, for which the self-cleavage is 0.03. As for C32U G44U, the figure is 0.07; as for C32U G44A, 0.08; as for C32U G44C, 0.09. For C32U G42C the value was 0.07; for C32U G42U, 0.03; for C32U G42A, 0.08. For C32U G48C the value was 0.03. With C32U G48A, the self-cleavage is 0.03. Turning to C32U G48U, the self-cleavage was determined as 0.03. As for C33A G42U, the figure is 0.03; as for C33A G42C, 0.06; as for C33A G42A, 0.06. For C32U C33U the value was 0.06; for C32U C33A, 0.04; for C32U C33G, 0.02. For C32G G53C the value was 0.06; for C32G G53U, 0.07. Turning to C32G G53A, the self-cleavage was 0.1.

For the variant C32A G34C, the self-cleavage stood at 0.08. As for C32A G34A, the figure is 0.06; as for C32A G34U, 0.05; as for C32A G45C, 0.02.

Consider C32A G45U, for which the self-cleavage came out at 0.03. As for C32A G45A, the figure is 0.04; as for C33A G51A, 0.06; as for C33A G51U, 0.05. For C33A G51C the value was 0.05; for C33A, 0.28. As to C33G, the self-cleavage was determined as 0.06. As for C33G G22U, the figure is 0.87; as for C33G G22A, 0.16; as for C33G G22C, 0.62. Regarding C33A G22A, the self-cleavage was determined as 0.87. As to C33A G22C, the self-cleavage turned out to be 0.22. For C33A G22U the value was 0.93.

As for C33G C52A, the self-cleavage was determined as 0.08. As for C33G C52G, the figure is 0.26; as for C33G C52U, 0.05. On to C33A G19A, for which the self-cleavage came out at 0.07. As for C33A G19U, the figure is 0.04.

Turning to C33A G19C, the self-cleavage turned out to be 0.03. For the variant C33A C52U, the self-cleavage was determined as 0.28.

For C33A C52G, the self-cleavage was 0.17. As for C33A C52A, the figure is 0.11. On to C32G G47U, for which the self-cleavage was 0.04. For C32G G47C the value was 0.04; for C32G G47A, 0.09; for C33A G44U, 0.1. For C33A G44C the value was 0.09; for C33A G44A, 0.08; for C33G G13A, 0.03.

As for C33G G13C, the self-cleavage was 0.01. As for C33G G13U, the figure is 0.01. With C33A G45U, the self-cleavage was determined as 0.04. As for C33A G45A, the figure is 0.06.

With C33A G45C, the self-cleavage was determined as 0.04. On to C32A G48A, for which the self-cleavage came out at 0.03.

For the variant C32A G48C, the self-cleavage amounted to 0.04.

On to C32A G48U, for which the self-cleavage was found to be 0.03. As for C32A U18C, the figure is 0.07; as for C32A U18G, 0.19. As for C32A U18A, the figure is 0.11; as for C32G U12G, 0.06; as for C32G U12A, 0.12. As for C32G U12C, the figure is 0.08.

Turning to C32U G35U, the self-cleavage turned out to be 0.06. Regarding C32U G35C, the self-cleavage is 0.06. For C32U G35A the value was 0.08. As for C32U G50A, the figure is 0.1; as for C32U G50C, 0.09. For C32U G50U, the self-cleavage is 0.11. As for C32U G23A, the figure is 0.85; as for C32U G23C, 0.03. For C32U G23U, the self-cleavage turned out to be 0.12. C32U G22A: the self-cleavage was 0.09. Consider C32U G22U, for which the self-cleavage was 0.07. For the variant C32U G22C, the self-cleavage was 0.04. For C33A U12C the value was 0.06; for C33A U12G, 0.06. As for C33A U12A, the figure is 0.06.

As for C32A G49C, the self-cleavage was determined as 0.03. For C32A G49A the value was 0.04.

As for C32A G49U, the self-cleavage was 0.04.

On to C32A G50U, for which the self-cleavage amounted to 0.08.

Turning to C32A G50C, the self-cleavage was determined as 0.07. As for C32A G50A, the figure is 0.05; as for C33A G48U, 0.04; as for C33A G48C, 0.05. As for C33A G48A, the figure is 0.04; as for C33G G34A, 0.06; as for C33G G34U, 0.05. For C33G G34C the value was 0.05. Turning to C32A G44U, the self-cleavage was found to be 0.08. For C32A G44A the value was 0.06; for C32A G44C, 0.07; for C32U G45U, 0.04. For C32U G45A the value was 0.08; for C32U G45C, 0.03. Regarding C32G G23A, the self-cleavage is 0.27. With C32G G23U, the self-cleavage was 0.29. As for C32G G23C, the figure is 0.08; as for C32A G51C, 0.03.

Turning to C32A G51U, the self-cleavage was 0.04.

In the case of C32A G51A, the self-cleavage stood at 0.07. Regarding C32G, the self-cleavage is 0.18. As for C32U, the figure is 0.24; as for C32A G47U, 0.04. As for C32A G47A, the figure is 0.04; as for C32A G47C, 0.03.
